The values below come from the EternaBench riboswitch data.

For the series, the system named is MS2 coat protein. The experiment in a line: apparent Kd, MS2 coat protein; higher = weaker binding; RNA-MaP array; FMN 200 µM where present. The method in brief: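 The titrant was SNAP-549-labelled MS2 coat protein, run from 0.7 or 1.5 nM in doubling steps to 3 µM. It was applied to designs transcribed by stalled E. coli RNA polymerase on Illumina sequencing-chip clusters, without ligand first and then with constant ligand, in 100 mM Tris-HCl pH 7.5, 80 mM KCl, 4 mM MgCl2, BSA, DTT, yeast tRNA and Tween-20. The apparent Kd is the median of filtered per-cluster binding-curve fits, with green signal normalised to red-channel RNA signal and control-cluster median Fmax.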

[1] abbreviates: designed as: OFF switch for flavin mononucleotide, no ligand.
The mark [2] stands for this setting: ligand present: flavin mononucleotide, designed as: OFF switch for flavin mononucleotide.
Where [3] appears, read: designed as: ON switch for flavin mononucleotide, no ligand.
[4] abbreviates: ligand present: flavin mononucleotide, designed as: ON switch for flavin mononucleotide.

Regarding “UUAUUAUAUGUAGGAUAUGCAUAUUGUUGUUAUGCAGAAGGACAUGAGGAUCACCCAUGUAUAUUAUUGUUAUAUAUUGUAUAU”, the “apparent Kd” value reads like this: under setting [1], 24.6 nM; under setting [2], 30.5 nM. In the case of “AAUAAACAUGAGGAUCACCCAUGUCAGGAUAUGCGUCUAACCUAAUACCAUAGAUACGGCAGAAGGGACUAAUA”, the “apparent Kd” value was 50.2 nM under setting [1] and 33.8 nM under setting [2]. On to “GCGAUUUUGUAAGGAUAUACUCGAGUUUUAAGAGUAGAAGGUACUUACAUGAGGAUCACCCAUGUCUAACGUAAUACUAGUCGC”, for which the “apparent Kd” value under setting [3] worked out at 10.3 nM and the “apparent Kd” value under setting [4] worked out at 9.24 nM. Turning to “GGUUAGAAAGGAUAUACAUGUCGUGAGACAUCUUGCACCUAACAUGAGGAUCACCCAUGUAGAAGGUUCAAGCC”, the “apparent Kd” value by setting is: under setting [1], 17.4 nM; under setting [2], 30.5 nM.

With “UUGAUUAUACAAGGAUAUCAAUUGUAAUUGAGACUUACAUGAGGAUCACCCAUGUUAAUAUUUUUUGAGAAGGUGUAUUUUCAG”, the “apparent Kd” value runs as follows: under setting [3], 27.2 nM; under setting [4], 25.4 nM.

“UUCGAGCCAAGGCUCGCGAGUACACAGGAUAUGAAAAGUCACAUGAGGAUCACCCAUGUCCAAAAUCAGAAGGGUGAGACUAAG”: the “apparent Kd” value under setting [3] came out at 520 nM and the “apparent Kd” value under setting [4] was 101 nM.

On to “ACGGAACAUGAGGAUCACCCAUGUAUCUGAAAUAUGGACUCACAGGAUAUCCAGAGUUGCCAAUCGGAGAAGGGUGACUCCAGA”, for which the “apparent Kd” value under setting [3] worked out at 20.1 nM and the “apparent Kd” value under setting [4] was determined as 16.7 nM. For the sequence “ACGCUUUGGGAGAAGGUACGUUAAUUUUUUUCCACAUGAGGAUCACCCAUGUAAGGAUAUCCCGUCGUUAAAUAGGCUACAGCA”, the “apparent Kd” value runs as follows: under setting [1], 9.59 nM; under setting [2], 9.37 nM.

On to “AGCCAGGACGGGUGCCUGAGCGGGAGAAGGUACGAGGGAUCGUCUGGACAUGAGGAUCACCCAUGUAAGGAUAUCCCGCCUAUU”, for which the “apparent Kd” value under setting [1] came to 8.78 nM and the “apparent Kd” value under setting [2] amounted to 18.1 nM. Take “UUGAUAAGGAGAGGAUAUGGACAUGAGGAUCACCCAUGUACAUGGGAAUAUUUACUGAAUUCUUACUAGAAGGCUUACAUAUUU”: the “apparent Kd” value reads like this: under setting [1], 15.7 nM; under setting [2], 13.3 nM. With “GGACAUUUACAGAAGGGCAAGUUAGAUAGUGAAUAUUUAGAUCUGACUUGCAGGAUAUGUUGAACAUGAGGAUCACCCAUGUCC”, the “apparent Kd” value under setting [3] was found to be 13.7 nM and the “apparent Kd” value under setting [4] is 10.8 nM. The corresponding values for “AGCGAACAUGAGGAUCACCCAUGUGAAAAACAUAGAGGAUAUGUCGCAUGCGUGUAAAAGACAGAAGGCUAUCGCG” are 71.6 nM and 33.9 nM.

Regarding “ACAUGAUACAAGAAGGAUGAAUUAGAUUUGAUCAUAGGAUAUUGUUAUAUUGUUUACUCUAAUAACAUGAGGAUCACCCAUGUA”, the “apparent Kd” value is 10.4 nM under setting [3] and 6.94 nM under setting [4]. In the case of “GGUGCGUGUAAAGGAUAUAUGUACUGAGAGGACAUAGAAGGUUACAUGAGGAUCACCCAUGUAGGAAGCGAAAGUUAUCACGUG”, the “apparent Kd” value is, setting by setting: under setting [1], 11.7 nM; under setting [2], 25.3 nM. For the sequence “CUCUUGUUAGGAUAUCAAACUGGCAGCGGAGCUGGCAGAAGUGAGAAGGGACAUGAGGAUCACCCAUGUAAGAA”, the “apparent Kd” value by setting is: under setting [1], 69.2 nM; under setting [2], 228 nM. Taken in the same sequence, the figures for “AAACAUGUCCGAGGAUAUCUGGAAACACUUUCAAGAGAAGGCGGACAUGAGGAUCACCCAUGUCUCUCCUCAUCAACUACAAAU” were 8.71 nM and 49.3 nM.

In the case of “CACGCAUGUGGAGGAUAUGCAGUUAACAUAAGCGCAGAAGGCCACAUGAGGAUCACCCAUGUCCAGCAUUAGCUGAUGUUGAUC”, the “apparent Kd” value reads like this: under setting [1], 385 nM; under setting [2], 195 nM. The corresponding values for “UUUAUUUCGGCAGGAUAUACAUGUAUAUAUAUUCCUUCAUAUCUUAUUACAUGAGGAUCACCCAUGUAGAAGGGCCUUCUUCUC” are 38.4 nM and 42.1 nM.

On to “GUCGUGUUAGGAUAUGGCAACGGCGGCGAAAGUUGUUGUUGUUAGAAGGAACAUGAGGAUCACCCAUGUAUGAC”, for which the “apparent Kd” value is 37.7 nM under setting [1] and 113 nM under setting [2]. Turning to “AUCCUGCGAGGAUAUACUUACUUUUUUUCAUUUGGUUGCGAACAUGAGGAUCACCCAUGUAGAAGGUGCAUAAC”, the “apparent Kd” value is 22.9 nM under setting [1] and 24.7 nM under setting [2]. With “CGGGCUGCUGUGAGGAUAUGCCUGUGGGUGCGUGGGUAGAAGGCACAUGAGGAUCACCCAUGUCCUGCAGCUCG”, under setting [2], the “apparent Kd” value was determined as 717 nM.

Take “GUGGUUGUCGUAGGAUAUGUAGGAUAUUCCUACAUGAGGAUCACCCAUGUUCGCAUGGAAGAAGGACAGAAGGACGAUGACCAA”: the “apparent Kd” value is, setting by setting: under setting [3], 1160 nM; under setting [4], 9.11 nM. Taken in the same sequence, the figures for “GUCGGAAACGACAAAAGUAGCAUACGAGAAGGCUGAUCCACGACAUGAGGAUCACCCAUGUAUUUAGAGGAUAUUGGAUGCUAC” were 134 nM and 21.6 nM. In the case of “UCAUUGAUUGUGAGGAUAUCGAUGUGAUGGUUUGUCGAGAAGGCACAUGAGGAUCACCCAUGUUUGUUUGGGCU”, the “apparent Kd” value was found to be 494 nM under setting [1] and 253 nM under setting [2]. For “UCGCUGCGAGGAUAUACAUGAGGAUCACCCAUGUACGGGUCCGGGUUUGAGUUGAUGAGUAGAAGGCGCAGUGA”, the “apparent Kd” value came to 94.7 nM under setting [1] and 86.1 nM under setting [2].

Turning to “CAGGUAGACUGAGGAUAUACAAAGACCUAGUUUAUCUAGGUCAAAAUCACAUGAGGAUCACCCAUGUAGAAGGCAGUCUGCCUG”, the “apparent Kd” value was determined as 15.7 nM under setting [1] and 26 nM under setting [2]. As for “UGGUACUAGGGAGGAUAUGGGAAGAUACAUGAGGAUCACCCAUGUUUAAGAAUGCCGAGAGGCAAAUAGAAGGCCCUAGUACCU”, the “apparent Kd” value under setting [3] amounted to 658 nM and the “apparent Kd” value under setting [4] was found to be 85.4 nM. As for “AUCAAUCAUGUAGGAUAUGCGUGGCGAAGCUAUGCAGAAGGACAUGAGGAUCACCCAUGUCUUUCUGUCUGCGGACGGACAGGA”, the “apparent Kd” value is 19.2 nM under setting [1] and 55.7 nM under setting [2]. The corresponding values for “CGGCAAAGGAAGGAUAUGCUAGACGAAAGUCUAGCAGAAGGUCCUACAUGAGGAUCACCCAUGUGUCCUAGCCG” are 45.4 nM and 55.1 nM.

With “UUUAAUCGAAACAUGAGGAUCACCCAUGUGUUGUAAUUAACAUAGGAUAUUUGUAUGCUUUUGUAAGAGAAGGAUGAUAAUACU”, the “apparent Kd” value was 21.2 nM under setting [3] and 16.1 nM under setting [4]. Turning to “CUUUAGUGAGGAUAUGUGGCUUCGAUCGUGAGAUCGAGGCUACAGAAGGCACAUGAGGAUCACCCAUGUUCCUA”, the “apparent Kd” value runs as follows: under setting [1], 16.6 nM; under setting [2], 59.4 nM. With “CGUGUCGCAUGAGGAUAUGGUCAGCUUUGCUGACCAGAAGGCAUGUCAAUAGACAUGAGGAUCACCCAUGUAGUUAAGACACGA”, the “apparent Kd” value by setting is: under setting [3], 592 nM; under setting [4], 39.8 nM.

“CGAUAUAUGAAGGGCAAAGGCCCACAUGAGGAUCACCCAUGUAGAAGGCGAUCCGCAACGCGGAUCGAGGAUAUAUAGUAUACA”: the “apparent Kd” value amounted to 8.45 nM under setting [1] and 8.1 nM under setting [2]. Turning to “GCUAUAGAUGUAGGAUAUGAUAUAGAAGCUAUGUCAGAAGGACAUGAGGAUCACCCAUGUCAAUGGAUGGAGAGAAGAUAUGGC”, the “apparent Kd” value under setting [1] amounted to 64.2 nM and the “apparent Kd” value under setting [2] was found to be 69.3 nM. The corresponding values for “UCGAGGUCAGGAUAUACAUGAGGAUCACCCAUGUGGAAGUAAGGUAGGAGAAGAGUAGGUAGAAGGGACGAGAG” are 42.6 nM and 35.7 nM. The corresponding values for “AAACAUGUCCGAGGAUAUCUGAGAUCAUUUUCAAGAGAAGGCGGACAUGAGGAUCACCCAUGUCUCUCCUCAUCAACUCCACAU” are 7.47 nM and 39.1 nM. On to “UAUAUAUAGUAAGGAUAUGUAUAUAUUUUAUCAACAGAAGGUACUGACAUGAGGAUCACCCAUGUUUUAGUGUGGGCAUGUAGA”, for which the “apparent Kd” value is 68.7 nM under setting [1] and 70.8 nM under setting [2].

Take “AGAGAGAGACAGAAGGGCAAGCUCGAUUGCGGAGAAAGCGAUCGAGCUUGCAGGAUAUGUUGAACAUGAGGAUCACCCAUGUCA”: the “apparent Kd” value runs as follows: under setting [3], 7.49 nM; under setting [4], 7.62 nM. Turning to “CUUUAUGUUGAGGAUAUGCACCAGCUCACUGACGCAGAAGGCGACACAUGAGGAUCACCCAUGUCAGUUCGCGU”, the “apparent Kd” value turned out to be 17.6 nM under setting [1] and 17.8 nM under setting [2]. For “CCAGCGUGUGUGAGGAUAUGCUGGUCCUUGGAUCAGCAGAAGGCACAUGAGGAUCACCCAUGUGAGAGCGUUGG”, the “apparent Kd” value came out at 19.6 nM under setting [1] and 86.1 nM under setting [2]. Take “GCUUGUGAAGGAUAUACUGGCGACAUGCGCUCGACACGCGCACAUGAGGAUCACCCAUGUAGAAGGUCAAACAU”: the “apparent Kd” value runs as follows: under setting [1], 20.9 nM; under setting [2], 21.3 nM. As to “UAAUCUCAGAUAGGAUAUAUAGGAUAACUUAAGACCGAACAUGAGGAUCACCCAUGUGAUUAUUCGUAGAAGGAUCAAUGACCC”, the “apparent Kd” value by setting is: under setting [3], 119 nM; under setting [4], 119 nM.

In the case of “GCGUAUAAGGUGUAGCUAGACAUUCAAGAAGGGUGAAGAACAUGAGGAUCACCCAUGUAGUAGGUACAGGAUAUUGAUUUACGC”, the “apparent Kd” value under setting [3] turned out to be 656 nM and the “apparent Kd” value under setting [4] was 372 nM. The corresponding values for “GCCAGGGAUUCAGGAUAUAUUAGCCGAGGCCGCGUAGAAGGGAAAUCCUGACAUGAGGAUCACCCAUGUCGACCCGCCUUCCUC” are 28.5 nM and 29.2 nM.

For “ACAUGAGGAUCACCCAUGUGAUGAUCUCCCAUGUCAUAUUUCAGAAGGCUCGCGUGUUUGAUGAGAGAGGAUAUGGAAUAUGCG”, the “apparent Kd” value stood at 208 nM under setting [1] and 152 nM under setting [2].

Turning to “GUUAUAACAGUCAGGAUAUUUAAGCUUAUCGAGCUAGAGAAGGGACAUGAGGAUCACCCAUGUAGCCUCGUUAG”, the “apparent Kd” value was 16 nM under setting [1] and 17.1 nM under setting [2]. As for “CUUAGACAUGAGGAUCACCCAUGUGAGGAUAUGAUGCAGCAGUGGUCUACGCUGUGCAUCAGAAGGCACAUGUG”, the “apparent Kd” value under setting [1] was 80.7 nM and the “apparent Kd” value under setting [2] turned out to be 14.2 nM. Taken in the same sequence, the figures for “GCCAAUACCGAGGAUAUCCUGAAGCACAUAUCUGGAGAAGGCGGUACAUGAGGAUCACCCAUGUGCUCGUGAGA” were 21.6 nM and 33 nM.
